This is an account of results in ChEMBL document CHEMBL1909595, “Characterization of a novel and selective CB1 antagonist as a radioligand for receptor occupancy studies” (Bioorg Med Chem Lett, 2011).

For data set [1], the target named is T1, Cannabinoid receptor 1 (Homo sapiens, UniProt P21554). Nature of the data set: Binding affinity to human CB1 receptor expressed in CHO cells after 90 mins by scintillation counting. It is filed as cell-based. In short, it runs like this:
(§1)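 Rat whole-brain or CHO (human CB1) membranes were homogenized in 10 mM HEPES/1 mM EGTA pH 7.4 with protease inhibitors, DTT and sucrose. Centrifuged at 1000 g, then the pellet was taken at 100,000 g and resuspended in 20 mM HEPES, 1 mM EGTA, 1 mM DTT, 1 mM MgCl2. Saturation with increasing [3H]BMS-725519; nonspecific binding by cold BMS-725519. 90 min at room temperature, GF/B filtration, scintillation counting. Kd and Bmax derived.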

Data set [2] concerns Brain. As to the kind of experiment: Drug uptake in brain of mouse expressing CB1 receptor at 10 uM. It counts as ADME, tissue-based. The settings on record: in vivo.
Data set [3] concerns the target T2, Cannabinoid receptor 1 (Rattus norvegicus, UniProt P20272). Nature of the data set: Binding affinity to rat brain CB1 receptor after 90 mins by scintillation counting. In short, it runs like this:
as §1

Data set [4] deals with Brain. As to the kind of experiment: Drug uptake in brain of CB1 receptor knockout mouse at 10 uM. It counts as ADME, tissue-based. The settings on record: in vivo.
The next data set has as its target Cannabinoid receptor 2 (Homo sapiens, UniProt P34972). Nature of the data set: Displacement of [3H]-CP55940 from human CB2 receptor.
Data set [5] has as its system Plasma. Nature of the data set: Free plasma concentration in Sprague-Dawley rat at 0.03 mg/kg, po measured 6 hrs post dose. Details: dose 0.03 mg/kg, route oral; call rule not given here. It is filed as ADME, organism-based. The conditions noted are these: in vivo.
Data set [6] relates to Rattus norvegicus. Nature of the data set: Ex vivo receptor occupancy of CB1 receptor in Sprague-Dawley rat at 10 mg/kg, po measured 6 hrs post dose. It is filed as functional. Put shortly:
(§2)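 Male Sprague-Dawley rats were dosed p.o. (0.03–30 mg/kg, vehicle 10% DMAC/cremophor/ethanol, 2 ml/kg) 1 h before the dark cycle. Brains were taken 6 h post-dose, three per group, frozen and cut into 20 µm cryosections. Sections pre-incubated 30 s, then 6 min with 40 nM [3H]BMS-725519 in chilled HEPES buffer. Nonspecific binding by 5 µM unlabelled BMS-725519. Three 30 s washes. Cerebellar density measured by phosphor imaging (DLU/mm², background-subtracted); occupancy expressed relative to vehicle specific binding.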

Data set [7] relates to Rattus norvegicus. As to the kind of experiment: Ex vivo receptor occupancy of CB1 receptor in Sprague-Dawley rat at 3 mg/kg, po measured 6 hrs post dose. It counts as functional. Put shortly:
as §2

In data set [8] the test system is Plasma. As to the kind of experiment: Free plasma concentration in Sprague-Dawley rat at 10 mg/kg, po measured 6 hrs post dose. The arrangement: dose 10 mg/kg, route oral. It counts as ADME, organism-based. The settings on record: in vivo.
The test system of data set [9] is Plasma. As to the kind of experiment: Free plasma concentration in Sprague-Dawley rat at 3 mg/kg, po measured 6 hrs post dose. It is filed as ADME, organism-based. The conditions noted are these: in vivo. The arrangement: dose 3 mg/kg, route oral.
Data set [10] concerns Rattus norvegicus. As to the kind of experiment: Antiobesity activity in Sprague-Dawley rat assessed as reduction in food intake at 10 mg/kg, po measured after 20 hrs. It counts as functional. The arrangement: scale not given: the % may be the effect or the level left. Put shortly:
(§3)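 Male Sprague-Dawley rats, six per group, trained to bar-press for food pellets in operant chambers. Dosed p.o. in 10% DMAC/10% EtOH/10% Cremophor/70% water at 2 ml/kg. Two 20 h sessions starting at dark-cycle onset, 4 h apart. The first session was the baseline used to balance groups. Pellets counted at 1, 2, 4, 8, 12 and 20 h after lock-out. One-way ANOVA with Fisher PLSD.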

Data set [11] concerns Rattus norvegicus. As to the kind of experiment: Antiobesity activity in Sprague-Dawley rat assessed as reduction in food intake at 3 mg/kg, po measured after 20 hrs. It counts as functional. The arrangement: scale not given: the % may be the effect or the level left. In short, it runs like this: as §3
Data set [12] concerns Rattus norvegicus. As to the kind of experiment: Ex vivo receptor occupancy of CB1 receptor in Sprague-Dawley rat at 0.1 mg/kg, po measured 6 hrs post dose. It is filed as functional. In short, it runs like this: as §2
In data set [13] the test system is Rattus norvegicus. As to the kind of experiment: Antiobesity activity in Sprague-Dawley rat assessed as reduction in food intake at 0.3 mg/kg, po measured after 20 hrs. Details: scale not given: the % may be the effect or the level left. It is filed as functional. Put shortly: as §3
Data set [14] relates to Rattus norvegicus. As to the kind of experiment: Antiobesity activity in Sprague-Dawley rat assessed as reduction in food intake at 30 mg/kg, po measured after 20 hrs. It is filed as functional. The arrangement: scale not given: the % may be the effect or the level left. In short, it runs like this:
as §3

The target in data set [15] is T2, Cannabinoid receptor 1. Nature of the data set: Displacement of [3H]-SR-141716 from rat CB1 receptor.
For data set [16], the target named is T1, Cannabinoid receptor 1. As to the kind of experiment: Displacement of [3H]-SR-141716 from human CB1 receptor.
Data set [17] has as its system Rattus norvegicus. As to the kind of experiment: Ex vivo receptor occupancy of CB1 receptor in Sprague-Dawley rat at 30 mg/kg, po measured 6 hrs post dose. It is filed as functional. Put shortly: as §2
The subject of data set [18] is Plasma. As to the kind of experiment: Free plasma concentration in Sprague-Dawley rat at 30 mg/kg, po measured 6 hrs post dose. The conditions noted are these: in vivo. It is filed as ADME, organism-based. Details: dose 30 mg/kg, route oral.
In data set [19] the test system is Rattus norvegicus. As to the kind of experiment: Ex vivo receptor occupancy of CB1 receptor in Sprague-Dawley rat at 1 mg/kg, po measured 6 hrs post dose. It is filed as functional. Put shortly: as §2
Data set [20] has as its system Rattus norvegicus. As to the kind of experiment: Ex vivo receptor occupancy of CB1 receptor in Sprague-Dawley rat at 0.3 mg/kg, po measured 6 hrs post dose. It counts as functional. Put shortly: as §2
In data set [21] the test system is Rattus norvegicus. As to the kind of experiment: Antiobesity activity in Sprague-Dawley rat assessed as reduction in food intake at 0.1 mg/kg, po measured after 20 hrs. It counts as functional. The arrangement: scale not given: the % may be the effect or the level left. Put shortly:
as §3

Data set [22] deals with Plasma. Nature of the data set: Free plasma concentration in Sprague-Dawley rat at 0.3 mg/kg, po measured 6 hrs post dose. It counts as ADME, organism-based. Details: dose 0.3 mg/kg, route oral. The settings on record: in vivo.
For data set [23], the system named is Rattus norvegicus. As to the kind of experiment: Antiobesity activity in Sprague-Dawley rat assessed as reduction in food intake at 1 mg/kg, po measured after 20 hrs. It is filed as functional. Details: scale not given: the % may be the effect or the level left. In short, it runs like this: as §3
Data set [24] is described as follows: Protein binding in human. It counts as ADME.
Data set [25] concerns the target T2, Cannabinoid receptor 1. Nature of the data set: Displacement of [3H]BMS-725519 from rat brain CB1 receptor after 45 mins by autoradiography.
Data set [26] deals with Plasma. As to the kind of experiment: Free plasma concentration in Sprague-Dawley rat at 1 mg/kg, po measured 6 hrs post dose. The conditions noted are these: in vivo. It is filed as ADME, organism-based. Details: dose 1 mg/kg, route oral.
For data set [27], the system named is Rattus norvegicus. As to the kind of experiment: Antiobesity activity in Sprague-Dawley rat assessed as reduction in food intake at 0.03 mg/kg, po measured after 20 hrs. The arrangement: scale not given: the % may be the effect or the level left. It counts as functional. In short, it runs like this: as §3
Data set [28] concerns Rattus norvegicus. As to the kind of experiment: Ex vivo receptor occupancy of CB1 receptor in Sprague-Dawley rat at 0.03 mg/kg, po measured 6 hrs post dose. It is filed as functional. In short, it runs like this: as §2
Data set [29] concerns Plasma. Nature of the data set: Free plasma concentration in Sprague-Dawley rat at 0.1 mg/kg, po measured 6 hrs post dose. It is filed as ADME, organism-based. The arrangement: dose 0.1 mg/kg, route oral. The settings on record: in vivo.

Molecules are shown by their SMILES.

T2 sequence (P20272 whole entry): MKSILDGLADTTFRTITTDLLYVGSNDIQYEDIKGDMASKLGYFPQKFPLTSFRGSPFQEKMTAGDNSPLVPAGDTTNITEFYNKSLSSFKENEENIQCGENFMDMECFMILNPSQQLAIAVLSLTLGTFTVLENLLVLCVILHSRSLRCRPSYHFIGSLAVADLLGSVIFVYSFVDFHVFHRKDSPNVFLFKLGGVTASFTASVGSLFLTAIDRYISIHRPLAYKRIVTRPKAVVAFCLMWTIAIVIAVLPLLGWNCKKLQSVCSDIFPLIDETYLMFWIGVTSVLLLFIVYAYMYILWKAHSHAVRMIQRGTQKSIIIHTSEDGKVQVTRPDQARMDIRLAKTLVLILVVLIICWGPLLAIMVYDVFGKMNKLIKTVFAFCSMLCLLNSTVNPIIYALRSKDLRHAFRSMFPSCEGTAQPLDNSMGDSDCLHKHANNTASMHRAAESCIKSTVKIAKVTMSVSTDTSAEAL
T1 sequence (P21554 whole entry): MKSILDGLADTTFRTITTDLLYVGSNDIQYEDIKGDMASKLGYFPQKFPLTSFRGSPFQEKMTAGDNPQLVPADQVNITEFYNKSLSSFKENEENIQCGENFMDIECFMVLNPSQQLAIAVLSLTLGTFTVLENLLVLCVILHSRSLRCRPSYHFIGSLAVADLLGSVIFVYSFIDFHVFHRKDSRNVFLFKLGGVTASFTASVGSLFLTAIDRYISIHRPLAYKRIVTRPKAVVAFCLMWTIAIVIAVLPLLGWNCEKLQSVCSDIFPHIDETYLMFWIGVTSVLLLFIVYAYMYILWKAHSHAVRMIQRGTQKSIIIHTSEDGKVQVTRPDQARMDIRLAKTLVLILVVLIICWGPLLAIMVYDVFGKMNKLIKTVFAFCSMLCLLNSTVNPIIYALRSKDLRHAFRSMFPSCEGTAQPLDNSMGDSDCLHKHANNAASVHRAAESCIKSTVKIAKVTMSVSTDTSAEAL
Sequence of Cannabinoid receptor 2 (P34972 whole entry): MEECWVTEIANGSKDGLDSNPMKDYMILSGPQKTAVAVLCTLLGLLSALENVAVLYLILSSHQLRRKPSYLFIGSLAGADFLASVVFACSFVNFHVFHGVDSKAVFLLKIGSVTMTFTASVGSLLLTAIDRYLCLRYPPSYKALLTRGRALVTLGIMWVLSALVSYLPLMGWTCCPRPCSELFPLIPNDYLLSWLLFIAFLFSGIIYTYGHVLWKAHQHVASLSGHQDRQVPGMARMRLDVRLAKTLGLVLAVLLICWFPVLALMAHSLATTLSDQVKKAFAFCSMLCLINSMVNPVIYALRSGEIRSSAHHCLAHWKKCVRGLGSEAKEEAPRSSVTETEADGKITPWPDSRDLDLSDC

For the compound `[3H]c1cc(-c2cnn3c(=O)n(Cc4ccc(C(F)(F)F)nc4[3H])nc3c2-c2ccncc2)ccc1Cl`, the dissociation constant Kd on Cannabinoid receptor 1 [1] stood at 3.95 nM; at Cannabinoid receptor 1 [3], 29.1 nM. Also, the Drug uptake entry is “Active” with Brain [2] and “Not Active” in the data set with Brain [4].
Turning to `O=c1n(Cc2ccc(C(F)(F)F)nc2)nc2c(-c3ccncc3)c(-c3ccc(Cl)cc3)cnn12`, the equilibrium dissociation constant (Kd) on Cannabinoid receptor 2 was over 10 µM; on Cannabinoid receptor 1 [15] it was 12.4 nM; at Cannabinoid receptor 1 [16], 4.6 nM. The “Cp(f)” value in the data set on Plasma [5] was determined as 1.5 nM; in the data set on Plasma [8], 531 nM; with Plasma [9], 112 nM; in the data set with Plasma [18], 1047 nM; with Plasma [22] it was 15.3 nM; in the data set with Plasma [26], 49.4 nM. The “Cp(f)” value in the data set with Plasma [29] is on record as 5.4 nM. Also, the Activity with Rattus norvegicus [6] worked out at 64.5%; in the data set with Rattus norvegicus [7], 55.6%; in the data set on Rattus norvegicus [10] it was 67.4%; with Rattus norvegicus [11], 41.5%; with Rattus norvegicus [12], 14.3%; with Rattus norvegicus [13], 22.3%. For the same compound, the Activity was determined as 72.5% in the data set on Rattus norvegicus [14]; 74.1% with Rattus norvegicus [17]; 29.8% in the data set on Rattus norvegicus [19]; 20.6% in the data set with Rattus norvegicus [20]; 0% with Rattus norvegicus [21]; 23.7% with Rattus norvegicus [23]. Besides, the results for the Activity in the data set with Rattus norvegicus [27] and in the data set with Rattus norvegicus [28] were 0% and 12.7%, respectively. In data set [24], this compound came in with a fraction unbound of 0.05. Moreover, on Cannabinoid receptor 1 [25], the IC50 was found to be 37 nM.
